The values below come from ChEMBL document CHEMBL5523695, “Discovery of small molecule benzothiazole and indole derivatives tackling tau 2N4R and α-synuclein fibrils” (Bioorg Med Chem, 2024).

Calls of active or inactive are those of the source. No cut-off for these calls is given here. Where only a bound is given, the exact number is not on record here.

The first experiment addresses Alpha-synuclein (Homo sapiens) (UniProt P37840). The experiment is described as follows: Inhibition of recombinant alpha-Synuclein (unknown origin) aggregation assessed as reduction in fluorescence intensity by measuring residual activity at 100 uM measured every 20 mins for 40 to 70 hrs by Thioflavin T based fluorescence analysis relative to control. The conditions noted are these: time 40-70 hrs. The method in brief:
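Recombinant α-syn (2 μM final) in 10 mM PBS pH 7.4 with 0.5 mM SDS and 300 mM NaCl. Compound at 100 μM final, ThT 20 μM, one borosilicate bead per well. Read at 37 °C every 20 min after 10 s shaking, ex 440/em 485 nm, for 40–70 h. Background was ThT plus 0.25 % DMSO without protein. Plateau fluorescence expressed as % of control, triplicates, mean ± SEM.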
With `COc1cccc2sc(NC(=O)c3ccc([N+](=O)[O-])cc3)nc12`, the Activity stood at 45.4%. Still for that read-out and setting: under `COc1ccccc1S(=O)(=O)Nc1nc2c(OC)cccc2s1` stands 79.3%; under `COc1cccc2sc(NC(=O)c3cccc([N+](=O)[O-])c3)nc12`, 48.1%.

Take `COc1cccc2sc(NC(=O)Nc3ccc(I)cc3)nc12`: the Activity came out at 141%.

Turning to `COc1cccc2sc(NC(=O)Nc3ccccc3C)nc12`, the Activity is 148%. Same read-out and setting: under `COc1cccc2sc(NS(=O)(=O)c3ccc(F)cc3)nc12` stands 70.4%; under `O=C(Nc1ccccc1I)Nc1cccc2[nH]ccc12`, 38.3%. As to `COc1cccc2sc(NS(=O)(=O)c3cc(Cl)cc(Cl)c3)nc12`, the Activity was 39.3%.

Take `COc1cccc2sc(NC(=O)Nc3cccc([N+](=O)[O-])c3)nc12`: the Activity amounted to 78.1%. For the compound `COc1cccc2sc(NC(=O)Nc3ccccc3F)nc12`, the Activity was above 200%. `COc1ccccc1NC(=O)Nc1nc2c(OC)cccc2s1`: the Activity is 199%.

Regarding `COc1cccc2sc(NC(=O)c3ccc(Cl)cc3)nc12`, the Activity was determined as 116%. For `COc1cccc2sc(NC(=O)Nc3cc(Cl)cc(Cl)c3)nc12`, the Activity was above 200%. On to `COc1cccc2sc(NC(=O)c3ccccc3I)nc12`, for which the Activity was 137%. As for `COc1cccc2sc(NC(=O)Nc3ccc(F)cc3)nc12`, the Activity was found to be 145%. For the compound `COc1cccc2sc(NC(=O)Nc3ccccc3[N+](=O)[O-])nc12`, the Activity was found to be 64.4%. Consider `COc1ccccc1C(=O)Nc1nc2c(OC)cccc2s1`, for which the Activity stood at 182%.

For the compound `COc1cccc2sc(NC(=O)Nc3ccc(Cl)cc3)nc12`, the Activity was determined as 173%. As to `COc1cccc2sc(NS(=O)(=O)c3ccccc3Cl)nc12`, the Activity came to 19.3%.

Consider `COc1cccc2sc(NC(=O)c3ccc(C#N)cc3)nc12`, for which the Activity was determined as 128%.

As to `COc1cccc2sc(NS(=O)(=O)c3ccc(C(F)(F)F)cc3)nc12`, the Activity stood at 53.8%. As for `COc1cccc2sc(NC(=O)Nc3ccccc3)nc12`, the Activity is 130%. Same read-out and setting: under `COc1cccc2sc(NS(=O)(=O)c3ccc(I)cc3)nc12` stands 42.8%; under `O=S(=O)(Nc1ccc2[nH]ccc2c1)c1ccccc1I`, 59.7%; under `COc1cccc2sc(NS(=O)(=O)c3ccccc3[N+](=O)[O-])nc12`, 41%.

For `COc1cccc2sc(NC(=O)Nc3ccc(Br)cc3)nc12`, the Activity was found to be 170%. Same read-out and setting: under `COc1cccc2sc(NC(=O)c3ccc(I)cc3)nc12` stands above 200%.

Turning to `O=[N+]([O-])c1ccc(S(=O)(=O)Nc2ccc3[nH]ccc3c2)cc1`, the Activity stood at 97.6%.

Turning to `O=C(Nc1ccc2cc[nH]c2c1)Nc1ccccc1I`, the Activity came to 83.4%. In the case of `COc1cccc2sc(NS(=O)(=O)c3cccc(C(F)(F)F)c3)nc12`, the Activity worked out at 56%. `COc1cccc2sc(NC(=O)c3ccc(F)cc3)nc12`: the Activity is 103%.

Turning to `COc1cccc2sc(NC(=O)c3cccc(C(F)(F)F)c3)nc12`, the Activity was 84.7%.

Consider `COc1cccc2sc(NC(=O)c3ccccc3Cl)nc12`, for which the Activity came to 262%. As for `COc1cccc2sc(NS(=O)(=O)c3cccs3)nc12`, the Activity was 41.6%.

For `COc1cccc2sc(NC(=O)c3cccs3)nc12`, the Activity amounted to 86.6%. In the case of `COc1cccc2sc(NS(=O)(=O)c3ccc(C#N)cc3)nc12`, the Activity came to 46.1%. On to `COc1cccc2sc(NC(=O)Nc3cccs3)nc12`, for which the Activity came to 41.6%. As for `O=S(=O)(Nc1cccc2[nH]ccc12)c1ccccc1I`, the Activity stood at 74.8%. Turning to `O=[N+]([O-])c1ccc(S(=O)(=O)Nc2ccc3cc[nH]c3c2)cc1`, the Activity amounted to 63.5%. On the same count and under the same terms, under `COc1cccc2sc(NC(=O)c3ccc(F)cc3F)nc12` stands 128%; under `COc1cccc2sc(NC(=O)Nc3ccc(C#N)cc3)nc12`, above 200%; under `COc1cccc2sc(NC(=O)Nc3cccc(C(F)(F)F)c3)nc12`, above 200%. With `COc1cccc2sc(NC(=O)c3ccc(Br)cc3)nc12`, the Activity is above 200%.

On to `COc1cccc2sc(NC(=O)c3ccccc3C)nc12`, for which the Activity came out at 137%. Consider `COc1cccc2sc(NC(=O)Nc3ccc([N+](=O)[O-])cc3)nc12`, for which the Activity was found to be 79%. For `COc1cccc2sc(NC(=O)Nc3ccccc3I)nc12`, the Activity is 125%. For the compound `COc1cccc2sc(NC(=O)Nc3ccc(C(F)(F)F)cc3)nc12`, the Activity amounted to 94.8%. Turning to `COc1cccc2sc(NC(=O)Nc3ccc(F)cc3F)nc12`, the Activity amounted to 184%. Same read-out and setting: under `COc1cccc2sc(NC(=O)c3ccc(C(F)(F)F)cc3)nc12` stands 116%. Consider `COc1cccc2sc(NC(=O)c3ccccc3)nc12`, for which the Activity is 107%. Regarding `O=[N+]([O-])c1ccc(S(=O)(=O)Nc2cccc3[nH]ccc23)cc1`, the Activity stood at 83.9%. The same measure, in the same setting: under `O=C(Nc1ccc2[nH]ccc2c1)Nc1ccccc1I` stands 40.3%.

As for `COc1cccc2sc(NS(=O)(=O)c3ccccc3F)nc12`, the Activity turned out to be 64.9%. On the same count and under the same terms, under `COc1cccc2sc(NS(=O)(=O)c3ccccc3C)nc12` stands 32.7%; under `COc1cccc2sc(NS(=O)(=O)c3ccc(Br)cc3)nc12`, 43.1%; under `COc1cccc2sc(NC(=O)c3cc(Cl)cc(Cl)c3)nc12`, 95.4%. For `COc1cccc2sc(NS(=O)(=O)c3ccccc3I)nc12`, the Activity is 5.8%.

In the case of `COc1cccc2sc(NS(=O)(=O)c3cccc([N+](=O)[O-])c3)nc12`, the Activity came out at 40.1%. Regarding `COc1cccc2sc(NC(=O)c3ccccc3[N+](=O)[O-])nc12`, the Activity was 102%. Consider `COc1cccc2sc(NC(=O)c3ccccc3F)nc12`, for which the Activity stood at 98.7%. `COc1cccc2sc(NS(=O)(=O)c3ccccc3)nc12`: the Activity was found to be 74.6%. On the same count and under the same terms, under `COc1cccc2sc(NS(=O)(=O)c3ccc(F)cc3F)nc12` stands 87.9%; under `COc1cccc2sc(NS(=O)(=O)c3ccc([N+](=O)[O-])cc3)nc12`, 9.5%; under `COc1cccc2sc(NS(=O)(=O)c3ccc(Cl)cc3)nc12`, 40.3%. For `O=S(=O)(Nc1ccc2cc[nH]c2c1)c1ccccc1I`, the Activity was 104%.

For a further experiment the target is unchanged. The experiment is described as follows: Inhibition of recombinant alpha-Synuclein (unknown origin) aggregation assessed as reduction in oligomer formation at compound-protein ratio of 1:0.6 incubated for 10 mins in presence of 53W light exposure for 1 sec by PICUP assay.
Settings: not given
The essentials: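 α-Syn (60 μM) in 10 mM phosphate buffer was cross-linked with Ru(bpy)3 (300 μM) and ammonium persulfate (6 mM), compound at 50, 100 or 200 μM. Light from a 53 W incandescent bulb for 1 s. Laemmli/2-mercaptoethanol added, then 95 °C for 10 min. Samples run on 16 % SDS-PAGE with Coomassie stain; oligomer bands at 35–40 kDa assessed. Controls lacked light or Ru(bpy)3.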
In the case of `COc1cccc2sc(NS(=O)(=O)c3ccccc3I)nc12`, the inhibition entry was “inactive”. As to `COc1cccc2sc(NS(=O)(=O)c3ccc([N+](=O)[O-])cc3)nc12`, the inhibition result was “inactive”.
